Source: ChEMBL document CHEMBL2434933, “Synthesis, physicochemical properties of allopurinol derivatives and their biological activity against Trypanosoma cruzi” (Eur J Med Chem, 2013)
≈ marks a conversion by molar mass, not a printed value. Calls of active or inactive are those of the source. The calls are words filed in the database; no cut-off is given here.

Tests used:
Trypanosoma cruzi [1] = assay: Antimicrobial activity against Trypanosoma cruzi RA amastigotes infected in African green monkey Vero cells assessed as growth inhibition at 1 ug/ml after 72 hrs by Giemsa staining-based light microscopy; assay type: functional, organism-based
Summary of the method: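 RA-strain bloodstream trypomastigotes infected irradiated Vero cells (2000 rads) on coverslips at a 5:1 parasite:cell ratio for 24 h. Cells were washed, then exposed to 1 ug/mL compound for 72 h at 37 °C in 5% CO2. Coverslips were fixed in methanol and Giemsa-stained. Infected cells were scored by light microscopy against untreated infected cultures.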

Trypanosoma cruzi [2] = assay: Antimicrobial activity against Trypanosoma cruzi RA amastigotes infected in African green monkey Vero cells assessed as growth inhibition after 72 hrs by Giemsa staining-based light microscopy; assay type: functional, organism-based
Summary of the method: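 Vero cells irradiated at 2000 rads, seeded on coverslips and infected with bloodstream trypomastigotes of RA strain at 5:1 parasite:cell for 24 h. Free parasites were washed off and cultures incubated 72 h with compound, 0.5–50 range, triplicate, at 37 °C in 5% CO2. Vehicle 0.5% DMSO. Coverslips were methanol-fixed and Giemsa-stained. Infection rate and amastigotes per cell (100 infected cells) were read by light microscopy. IC50 estimated from percentage infection.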

Trypanosoma cruzi [3] = assay: Antimicrobial activity against blood stream form of Trypanosoma cruzi RA assessed as growth inhibition at 1 to 70 ug/ml after 24 hrs by Neubauer chamber counting analysis; assay type: functional, organism-based
Summary of the method: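 RA-strain bloodstream trypomastigotes were enriched from infected-mouse blood at peak parasitemia. They were used at 1.5 x 10^6/mL in RPMI 1640 with 10% FCS. Parasites were exposed for 24 h at 37 °C in 5% CO2 to 0–70 ug/mL compound from 40 mM DMSO stocks (final DMSO <0.5%). 0.5% DMSO served as negative control. Surviving parasites were counted by Neubauer chamber. Three independent experiments, each in triplicate.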

[4] = Stability of the compound in 0.1 M SDS-0.01 M 7.5% (v/v) 1-propanol-NaH2PO4/H3PO4 assessed as compound recovery at 6 x 10^-8 mol/ml by micellar liquid chromatography; assay type: physicochemical
Summary of the method: (§1)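 Recovery: N1-acyl compounds were spiked at 7.5 x 10^-9, 6 x 10^-8 and 3.5 x 10^-7 mol/mL (ten replicates each) into pH 1.2 and 6.8 buffers, SGF and SIF. Analysis used MLC with 0.1 M SDS–7.5% 1-propanol–0.01 M NaH2PO4/H3PO4 pH 3.0, at 1 mL/min, 25 °C and 276 nm. Recovery was calculated against working standards.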

[5] = Drug degradation in simulated gastric fluid at 37 degC after 1 hr; assay type: physicochemical; conditions: read-out: Drug degradation
Summary of the method: (§2)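 Compounds came from DMSO stocks of 1.0 x 10^-4 mol/mL. They were incubated at 37 °C in buffer pH 1.2 or SGF (pepsin) for 1 h, and in buffer pH 6.8 or SIF (pancreatin) for 3 h. Samples were analysed by micellar LC. Percent degradation was reported; kinetics were treated as pseudo-first-order.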

[6] = Drug degradation in 0.1 M NaOH assessed as allopurinol formation at 1 mg/ml at 90 degC; assay type: physicochemical
[7] = Drug degradation in 0.1 M HCl assessed as allopurinol formation at 1 mg/ml at 90 degC; assay type: physicochemical; conditions: buffer
[8] = Intrinsic solubility of the compound in standard phosphate buffer at pH 6.8 at 37 degC after 24 hrs by shake-flask method; assay type: physicochemical; conditions: read-out: Intrinsic_solubility
Summary of the method: (§3)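 Shake-flask intrinsic solubility: solid compound was added to phosphate buffer until excess remained undissolved. The thermostated saturated solution was shaken for 24 h to reach equilibrium, at 25 °C and at 37 °C.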

[9] = Octanol-water partition coefficient, log P of the compound by RP-HPLC analysis; assay type: physicochemical
Summary of the method: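 RP-HPLC lipophilicity: isocratic buffer pH 5.5–MeOH, 30–75% MeOH in 5% steps. Three injections per compound and five per standard at each ratio. log k' = log(tR − t0)/t0 was computed from retention times.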

[10] = Drug degradation in 3.5% H2O2 assessed as allopurinol formation; assay type: physicochemical
[11] = Intrinsic solubility of the compound in standard phosphate buffer at pH 6.8 at 25 degC after 24 hrs by shake-flask method; assay type: physicochemical; conditions: read-out: Intrinsic_solubility; summary of the method: as §3
[12] = Stability of the compound in simulated gastric fluid assessed as retention time by micellar liquid chromatography; assay type: physicochemical; conditions: simulated gi fluid
[13] = Stability of the compound in 0.1 M SDS-0.01 M 7.5% (v/v) 1-propanol-NaH2PO4/H3PO4 assessed as compound recovery at 7.5 x 10^-9 mol/ml by micellar liquid chromatography; assay type: physicochemical; summary of the method: as §1
[14] = Drug degradation in simulated intestinal fluid at 37 degC after 3 hrs; assay type: physicochemical; conditions: read-out: Drug degradation; summary of the method: as §2
[15] = Drug degradation in buffer at 37 degC at pH 6.8 after 3 hrs in presence of pancreatin; assay type: physicochemical; conditions: buffer with pancreatin, read-out: Drug degradation; summary of the method: as §2
[16] = Half life in human plasma; assay type: ADME, cell-free
Summary of the method: (§4)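 Stability in human plasma was followed by micellar LC, with allopurinol tracked as product. Pseudo-first-order kinetics gave t1/2 or kobs.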

[17] = Drug degradation in buffer at 37 degC at pH 1.2 after 1 hr
[18] = Stability of the compound in 0.1 M SDS-0.01 M 7.5% (v/v) 1-propanol-NaH2PO4/H3PO4 assessed as compound recovery at 3.5 x 10^-7 mol/ml by micellar liquid chromatography; assay type: physicochemical; summary of the method: as §1
Plasma = assay: Metabolic stability of the compound in human plasma; assay type: ADME, cell-free; summary of the method: as §4
[19] = Stability of the compound in simulated gastric fluid at 37 degC after 1 hr; assay type: physicochemical; conditions: simulated gi fluid; summary of the method: as §2
[20] = Stability of the compound in simulated intestinal fluid assessed as retention time by micellar liquid chromatography; assay type: physicochemical; conditions: simulated gi fluid
[21] = Stability of the compound in buffer at 37 degC at pH 6.8 after 3 hrs in presence of pancreatin; assay type: ADME; conditions: pH 6.8, 3 h; summary of the method: as §2
[22] = Stability of the compound in buffer at 37 degC at pH 1.2 after 1 hr in presence of pepsin; assay type: ADME; conditions: isolated protein, pH 1.2, 1 h; summary of the method: as §2
[23] = Drug degradation in 30% H2O2 assessed as allopurinol formation; assay type: physicochemical
[24] = Stability of the compound in simulated intestinal fluid at 37 degC after 3 hrs; assay type: physicochemical; conditions: simulated gi fluid; summary of the method: as §2
[25] = Stability of the compound in 0.05 M SDS-0.01 M NaH2PO4/H3PO4 assessed as compound recovery at 7.5 x 10^-9 mol/ml by micellar liquid chromatography; assay type: physicochemical
Summary of the method: (§5)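 Analytical recovery. Standards at 7.5 × 10⁻⁹, 6 × 10⁻⁸ and 3.5 × 10⁻⁷ mol/mL, ten replicates each, were spiked into pH 1.2 and pH 6.8 buffers and into SGF and SIF. They were analysed by MLC with mobile phase 0.05 M SDS–0.01 M NaH2PO4/H3PO4 pH 3.0 at 1.25 mL/min, 25 °C, detection at 250 nm. Recovery was found concentration relative to working standards.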

[26] = Stability of the compound in 0.05 M SDS-0.01 M NaH2PO4/H3PO4 assessed as compound recovery at 6 x 10^-8 mol/ml by micellar liquid chromatography; assay type: physicochemical; summary of the method: as §5
[27] = Stability of the compound in 0.05 M SDS-0.01 M NaH2PO4/H3PO4 assessed as compound recovery at 3.5 x 10^-7 mol/ml by micellar liquid chromatography; assay type: physicochemical; summary of the method: as §5
[28] = Dissociation constant, pKa of the compound at 25 degC; assay type: physicochemical
Summary of the method: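 pKa computed with ACDpKa software. Only for the parent drug was it checked against a pH-solubility profile at 25 °C.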

[29] = Drug degradation in 0.1 M NaOH at 1 mg/ml at 90 degC after 16 hrs; assay type: physicochemical
Summary of the method: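 Compound at 1 mg/mL was heated in 0.1 M NaOH at 90 °C for 16 h. Percent degradation was quantified by micellar liquid chromatography.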

[30] = Cytotoxicity against mouse splenocytes assessed as cell viability at 50 times IC50 after 32 hrs by Alamar Blue assay; assay type: cell-based; conditions: splenocyte
Summary of the method: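 Viability was read by Alamar Blue and expressed as percent of untreated control. Two experiments, each in duplicate.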

Structure (SMILES)	Drug recovery [4]	solubility thermodynamic at 24 h [8]	logP [9]	solubility thermodynamic at 24 h [11]	Retention_time [12]	Drug recovery [13]	Drug recovery [18]	Stability (Plasma)	Retention_time [20]	growth inhibition (GI) (Trypanosoma cruzi [1])	growth inhibition (GI) (Trypanosoma cruzi [3])	also measured
CCCC(=O)n1ncc2c(=O)[nH]cnc21	–	–	–	–	–	–	–	–	–	Active	inactive	IC50 (Trypanosoma cruzi [2]): 11.3 µM; inhibition (Trypanosoma cruzi [2]): Dose-dependent effect
Oc1ncnc2[nH]ncc12 [ALLOPURINOL]	98.55%	900 µg/mL (≈ 6.61 mM)	–	490 µg/mL (≈ 3.6 mM)	2.4 min	102.4%	97.54%	100%	2.6 min	Active	–	Drug recovery [25]: 97.37%; Drug recovery [26]: 98.85%; IC50 (Trypanosoma cruzi [2]): 9.62 µM; inhibition (Trypanosoma cruzi [2]): Dose-dependent effect; Drug recovery [27]: 100.17%; pKa [28]: 9.7; Stability [29]: Stable; Activity [30]: Non-toxic
CCCc1nc2n[nH]cc2c(=O)[nH]1	99.59%	2560 µg/mL (≈ 14.4 mM)	1.14	2070 µg/mL (≈ 11.6 mM)	–	101.17%	100.27%	100%	7.8 min	–	–	Stability [19]: Stable; Stability [21]: Stable; Stability [22]: Stable; Stability [24]: Stable
CCCc1nc(O)c2c[nH]nc2n1	–	–	–	–	–	–	–	–	–	–	inactive	–
CCC(=O)n1ncc2c(=O)[nH]cnc21	–	–	–	–	–	–	–	–	–	–	inactive	–
O=C(Cn1ccnc1[N+](=O)[O-])NCc1ccccc1	–	–	–	–	–	–	–	–	–	Active	–	–
CC(=O)n1ncc2c(=O)[nH]cnc21	–	–	–	–	–	–	–	–	–	–	inactive	–

Second part, led by results:

Drug recovery [4]	solubility thermodynamic at 24 h [8]	logP [9]	solubility thermodynamic at 24 h [11]	Retention_time [12]	Drug recovery [13]	Drug recovery [18]	Stability (Plasma)	Retention_time [20]	Structure (SMILES)	growth inhibition (GI) (Trypanosoma cruzi [1])	growth inhibition (GI) (Trypanosoma cruzi [3])	also measured
103.09%	> 65 µg/mL	1.22	> 65 µg/mL	4 min	99.74%	103.18%	Unstable	–	CCC(=O)n1ncc2c(O)ncnc21	–	–	degraded at 1 h [5]: 32%; Stability [6]: Unstable; Stability [7]: Unstable; Stability [10]: Unstable; degraded at 3 h [14]: 100%; metabolised at 3 h [15]: 100%; half-life [16]: 9.5 min; metabolised at 1 h [17]: 30.3%
102.72%	2020 µg/mL (≈ 13.5 mM)	-0.05	1480 µg/mL (≈ 9.86 mM)	–	98.57%	102.77%	100%	3 min	Cc1nc(O)c2c[nH]nc2n1	Active	inactive	Stability [19]: Stable; Stability [21]: Stable; Stability [22]: Stable; Stability [23]: Stable; Stability [24]: Stable
102.42%	> 65 µg/mL	0.4	> 65 µg/mL	3 min	98.03%	99.04%	Unstable	–	CC(=O)n1ncc2c(O)ncnc21	–	–	degraded at 1 h [5]: 18.9%; Stability [6]: Unstable; Stability [7]: Unstable; Stability [10]: Unstable; degraded at 3 h [14]: 100%; metabolised at 3 h [15]: 100%; half-life [16]: 8.4 min; metabolised at 1 h [17]: 17.1%
97.07%	940 µg/mL (≈ 5.73 mM)	0.52	710 µg/mL (≈ 4.32 mM)	–	101.19%	97.78%	100%	4.7 min	CCc1nc(O)c2c[nH]nc2n1	Active	inactive	Stability [19]: Stable; Stability [21]: Stable; Stability [22]: Stable; Stability [24]: Stable
101.42%	> 65 µg/mL	1.99	> 65 µg/mL	7.7 min	103.11%	100.3%	Unstable	–	CCCC(=O)n1ncc2c(O)ncnc21	–	–	degraded at 1 h [5]: 26.5%; Stability [6]: Unstable; Stability [7]: Unstable; Stability [10]: Unstable; degraded at 3 h [14]: 100%; metabolised at 3 h [15]: 100%; half-life [16]: 6.1 min; Activity [30]: Non-toxic; metabolised at 1 h [17]: 27%
